Results on 97 compounds are retold here after ChEMBL document CHEMBL4513216, “Probing the Open Global Health Chemical Diversity Library for Multistage-Active Starting Points for Next-Generation Antimalarials” (ACS Infect Dis, 2020).

This data set is described as follows: Toxicity liver stage against HepG2, at 10uM. Set-up: test concentration 10 uM, cell line HepG2-A16-CD81EGFP. Particulars: human, HepG2-A16-CD81EGFP cells; read-out: INHIBITION
The data set is classed as cell-based. Put shortly:
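Uninfected HepG2-A16-CD81EGFP cells, 3 × 10^3 per well, 1536-well, plated on prespotted compound at 10 μM final, parasite-free screening media added to match infected plates; puromycin 10 μM positive, DMSO 0.5% negative; run in parallel with 48 h PbLuc assay at 37 °C, 5% CO2; viability by CellTiter-Glo luminescence, normalized to controls.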
For the compound `COc1ccc(-c2nnc([C@H]3CCN(CC(C)(C)C)C3)o2)cc1`, the cytotoxicity at 10 µM was -3.43%.

`CS(=O)(=O)N1CCC(Oc2ccc(C(=O)NC3CCOC3)cc2Cl)CC1` (configuration not stated): the cytotoxicity at 10 µM was -4.88%.

Consider `CN(CCO)C[C@@H]1CN(C(=O)Cc2ccc3ccccc3c2)C[C@@H]1CO`, for which the cytotoxicity at 10 µM was -1.96%.

For `CO[C@H]1CN(C(=O)c2cn3cc(C)ccc3n2)CC[C@@]12CCCO2`, the cytotoxicity at 10 µM is 3.6%.

For `COc1cc(NC(=O)c2cccc(N(C)C)c2)cc(OC)c1`, the cytotoxicity at 10 µM worked out at 0.03%.

Take `CC(NCc1ccncc1)c1cc(F)ccc1N1CCN(C)CC1` (configuration not stated): the cytotoxicity at 10 µM is -2.98%.

Consider `O=C(CCNc1ncccn1)N1CCN(c2nccs2)CC1`, for which the cytotoxicity at 10 µM is -11.6%.

With `Cc1ccn(-c2ccccc2NCc2cccnc2)n1`, the cytotoxicity at 10 µM stood at 0.508%.

On to `O=C(Cn1c(=O)oc2ccccc21)NCC1(O)CCc2ccccc2C1` (configuration not stated), for which the cytotoxicity at 10 µM was 5.37%.

On to `CN(Cc1ccc([S+](C)[O-])cc1)c1cncc(Cl)n1` (configuration not stated), for which the cytotoxicity at 10 µM is -10.6%.

Take `O=C(c1c2c(N3CCCC3)ncnc2n2ccccc12)N1CCOCC1`: the cytotoxicity at 10 µM worked out at 9.49%.

As to `Cc1cnn(CCC(=O)NS(=O)(=O)N2CCCc3ccccc32)c1`, the cytotoxicity at 10 µM was found to be 9.73%.

As for `CN1CCC(N(C)C(=O)CCc2ccc(F)c(F)c2)C1=O` (configuration not stated), the cytotoxicity at 10 µM is -17.7%.

On to `O=C1N(Cc2ccc(F)c(F)c2)CCCC1(O)CNCc1ncc[nH]1` (configuration not stated), for which the cytotoxicity at 10 µM was -4.27%.

As for `CC(=O)N1N=C(Cc2ccccc2)OC1C(=O)NCC(=O)OC(C)(C)C` (configuration not stated), the cytotoxicity at 10 µM was found to be 0.15%.

`COc1ccc2c(c1)OCC(C(=O)NCc1ncc3c(n1)CCC3)C2` (configuration not stated): the cytotoxicity at 10 µM was 2.15%.

`CS(=O)(=O)NCc1cc(-c2cc(F)cc(F)c2)nc(N2CCOCC2)n1`: the cytotoxicity at 10 µM is -9.24%.

As for `CC(CNS(N)(=O)=O)Oc1ccc(Cl)cc1` (configuration not stated), the cytotoxicity at 10 µM is -5.37%.

On to `CCC(CC)NC(=O)c1cccnc1-n1cccn1`, for which the cytotoxicity at 10 µM was -13.9%.

For the compound `N#Cc1cccc(CNC(=O)C2=NN(c3ccccc3)C(=O)CN2)c1`, the cytotoxicity at 10 µM is -3.44%.

In the case of `CC(C)N1CCCC2(CCN(C(=O)COCC(F)(F)C(F)F)C2)C1=O` (configuration not stated), the cytotoxicity at 10 µM is 13.1%.

With `Cc1cc(CNC(=O)CCN2CCN(c3ccccn3)CC2)c(C)o1`, the cytotoxicity at 10 µM stood at 1.71%.

Regarding `CS(=O)(=O)N1CCC(Oc2ccc(C(=O)NC3CCCC3)cc2Cl)CC1`, the cytotoxicity at 10 µM was -1.02%.

With `CC(C)N1CCN(C(=O)Cc2csc(-c3ccco3)n2)CC1`, the cytotoxicity at 10 µM was -2.93%.

For the compound `Cc1nc(CN(C)C)cc(N2CCCC(COc3ccc(F)cc3)C2)n1` (configuration not stated), the cytotoxicity at 10 µM was -7.4%.

With `Cc1ncncc1C(=O)N1CCCN(Cc2ncc(Cl)n2C)CC1`, the cytotoxicity at 10 µM was 6.45%.

Turning to `COc1ccc(OC)c(C2CCN(C3CCN(C(C)=O)CC3)C2)c1` (configuration not stated), the cytotoxicity at 10 µM is -3.2%.

Regarding `COc1cc2ncn(Cc3ncc[nH]3)c(=O)c2cc1OC`, the cytotoxicity at 10 µM came out at 5.56%.

As for `CCc1c(C)noc1-c1cnc(NC2CC2)nc1-c1cnc(C)cn1`, the cytotoxicity at 10 µM is -29%.

With `CCc1c(C)nc2n(c1=O)CC(C(=O)Nc1ncccc1C)CS2` (configuration not stated), the cytotoxicity at 10 µM was 7.14%.

Take `Cc1cc(S(=O)(=O)Nc2cccc(OC(F)F)c2)sc1C(=O)O`: the cytotoxicity at 10 µM is -0.229%.

Consider `Cc1c(CN2CCCC(C(=O)CCc3ccccc3)C2)cc(C#N)n1C` (configuration not stated), for which the cytotoxicity at 10 µM was -5.76%.

On to `Cc1cc(C)cc(NCCC(=O)NC2CCCCC2)c1`, for which the cytotoxicity at 10 µM stood at 7.61%.

For the compound `Cc1oc(-c2ccco2)nc1CN1CCc2cnc(C(C)C)nc2C1`, the cytotoxicity at 10 µM came out at 0.0371%.

For `Cc1ccoc1CNC(C)c1nnc2n1CCCC2` (configuration not stated), the cytotoxicity at 10 µM was -12.6%.

`Cn1cc(CN2CC[C@@H]3[C@@H](CCC(=O)N3CCc3c[nH]cn3)C2)cn1`: the cytotoxicity at 10 µM is -9.73%.

Turning to `CN(C(=O)c1cccc(C#N)c1)c1nnc(C2CCOC2)s1` (configuration not stated), the cytotoxicity at 10 µM was determined as 5.96%.

On to `COc1c(F)cccc1C(=O)NC(C)c1cnn(C)c1` (configuration not stated), for which the cytotoxicity at 10 µM came out at 24.5%.

Turning to `CC(C)NC(=O)C1CCN(C(C)C(=O)N2CCc3sccc3C2)CC1` (configuration not stated), the cytotoxicity at 10 µM turned out to be 5.52%.

Take `O=C(NCCCc1ccco1)c1ccc(N2CCOCC2)cc1`: the cytotoxicity at 10 µM is -5.54%.

Regarding `Cc1occc1C(=O)N1CCC[C@]2(C[C@@H](OCc3ccncc3)CO2)C1`, the cytotoxicity at 10 µM was -6.25%.

Take `CSCC(C)(O)CNS(=O)(=O)c1ccc(F)cc1` (configuration not stated): the cytotoxicity at 10 µM was -8.06%.

`c1cc(-c2noc(CN3CCn4c(nnc4C4CC4)C3)n2)cs1`: the cytotoxicity at 10 µM was -7.07%.

In the case of `O=S(=O)(Cc1ccon1)N1CCN(c2ccncc2Cl)CC1`, the cytotoxicity at 10 µM is -4.96%.

In the case of `C[C@@H]1CN(c2nc(O)cc(Cc3ccccc3F)n2)C[C@H](C)O1`, the cytotoxicity at 10 µM amounted to 5.31%.

`CC(C)NC(=O)[C@@H]1CN(Cc2nccs2)C[C@H]2OCC[C@H]21`: the cytotoxicity at 10 µM was -93.5%.

On to `COc1cccc(OCC(=O)NS(=O)(=O)c2cccnc2)c1`, for which the cytotoxicity at 10 µM was -12.1%.

`N#CC1CCCN(c2ncnc3c2CCN(Cc2ccccc2)CC3)C1` (configuration not stated): the cytotoxicity at 10 µM is -3.64%.

In the case of `CN(Cc1ccco1)C(=O)CN1CCc2ccccc2C1`, the cytotoxicity at 10 µM is -2.19%.

With `CCOCCOC(C)C(=O)NCc1cn2cc(Br)ccc2n1` (configuration not stated), the cytotoxicity at 10 µM is -6.83%.

Take `Cc1cnc(C(=O)N2CCCC(n3cncn3)C2)cn1` (configuration not stated): the cytotoxicity at 10 µM was -2.97%.

`CCOC(C)c1nccn1Cc1cc(C)on1` (configuration not stated): the cytotoxicity at 10 µM was 8.41%.

As to `CN(C)CC(=O)N1CCC2(CCc3cc(-c4cccnc4)ccc32)CC1`, the cytotoxicity at 10 µM is 4.01%.

As to `Cn1c(CN2CCN(c3cccnc3)CC2)cc2ccccc21`, the cytotoxicity at 10 µM came to 5.33%.

`O=C1CC2(CCSC2)C(=O)N1CCCc1ccccc1` (configuration not stated): the cytotoxicity at 10 µM stood at 6.43%.

Consider `CC(=O)Nc1ccc(C(=O)N(C)C(C)Cc2cc(C)ccn2)cn1` (configuration not stated), for which the cytotoxicity at 10 µM was 1.32%.

Regarding `Cc1ccc(N(C)C2CCN(C(=O)c3ccsc3)CC2)nn1`, the cytotoxicity at 10 µM is -12.1%.

Take `O=C(C1=CCCCC1)N1CCC2(CC1)COC(COc1ccccn1)C2` (configuration not stated): the cytotoxicity at 10 µM was -1.88%.

For the compound `Cc1ccc(C(=O)NCCN2CCOCC2)cc1N(C)S(C)(=O)=O`, the cytotoxicity at 10 µM stood at 15.1%.

For the compound `CC(=O)N1CCC(n2ccc(-c3cnc(NCC(C)C)nc3)n2)CC1`, the cytotoxicity at 10 µM is -9.13%.

As to `CCc1ccc(CN2C[C@@H]3OCCN(c4ccnc(N(C)C)n4)[C@@H]3C2)o1`, the cytotoxicity at 10 µM was determined as 61.8%.

Turning to `CCN(C)CC(=O)N1CCN(Cc2ccccc2)[C@@H]2CS(=O)(=O)C[C@@H]21`, the cytotoxicity at 10 µM was -5.18%.

`CC(C)(CN1CCC2(CCNCC2)CC1)N1CCOCC1`: the cytotoxicity at 10 µM is -148%.

For `Cc1nc(NCc2cccnc2)cc(C2COCCN2)n1` (configuration not stated), the cytotoxicity at 10 µM worked out at 3.78%.

On to `Cn1ccnc1CN1CCCN(C(=O)COC2CCCC2)CC1`, for which the cytotoxicity at 10 µM is -18.1%.

As to `O=C(Nc1cccc(CNCc2ccsc2)c1)C1CC1`, the cytotoxicity at 10 µM is -10.7%.

Take `Cc1cc(F)c(S(=O)(=O)NCC(C)(C)N)cc1F`: the cytotoxicity at 10 µM was determined as 6.65%.

Take `CC(NC(=O)NCCC1=CCCCC1)c1nncn1C` (configuration not stated): the cytotoxicity at 10 µM was -11.7%.

For `COc1cc2c(cc1OC)C(=O)C(Sc1nnnn1C)C2` (configuration not stated), the cytotoxicity at 10 µM is -13.7%.

As to `O=C(COCc1ccccc1Cl)N1CCN(c2ncccn2)CC1`, the cytotoxicity at 10 µM is 6.43%.

As for `CC(C)c1sc(Cl)nc1C(=O)N1CCN(c2ccccn2)CC1`, the cytotoxicity at 10 µM was -43.8%.

`O=C(N[C@@H]1CCC[C@@H](N2CCOCC2)[C@@H]1O)c1ncccn1`: the cytotoxicity at 10 µM is -25.9%.

On to `O=C(NCCn1nc(-n2cncn2)ccc1=O)c1ccccc1Br`, for which the cytotoxicity at 10 µM is -2.02%.

Take `COCCN1CC(Nc2nc(C(C)C)nc3c2cnn3C)CC1=O` (configuration not stated): the cytotoxicity at 10 µM was -1.52%.

`N#Cc1c(F)cccc1Nc1cnn(CC(O)CN2CCOCC2)c1` (configuration not stated): the cytotoxicity at 10 µM was -1.47%.

Take `CS(=O)(=O)c1nccn1CCOc1ccc(F)cc1Cl`: the cytotoxicity at 10 µM came out at 13.1%.

Regarding `CC(C)N1CCCC2(CCN(C(=O)CCCn3ccnc3)C2)C1=O` (configuration not stated), the cytotoxicity at 10 µM was -6.43%.

With `Cc1ccc(NC2CCN(C(=O)c3cscn3)CC2)nn1`, the cytotoxicity at 10 µM was -8.73%.

Regarding `Cc1cc(C)cc(NCCC(=O)NCc2cccnc2N(C)C)c1`, the cytotoxicity at 10 µM is -0.211%.

In the case of `COc1c(CNC2CCc3c(F)cccc32)c(C)nn1C` (configuration not stated), the cytotoxicity at 10 µM is 0.665%.

Take `COc1ccccc1S(=O)(=O)CCOC(C)C`: the cytotoxicity at 10 µM is 6.24%.

On to `CCO[C@@H]1CCN(C(=O)c2ccc[nH]2)[C@@H]1Cc1cnn(C)c1`, for which the cytotoxicity at 10 µM stood at 1.44%.

`CCc1nnsc1C(=O)N(C)Cc1ccco1`: the cytotoxicity at 10 µM is -45%.

Take `CCn1cc(CN(C)Cc2cnn(-c3ccc(F)cc3)c2)cn1`: the cytotoxicity at 10 µM is -5.44%.

For the compound `Cc1c[nH]nc1C1CCCCN1C(=O)Cn1cc(Cl)cn1` (configuration not stated), the cytotoxicity at 10 µM stood at 4.11%.

Turning to `CN(C)C(=O)CN1CCC2(CC1)CC(=O)c1ccc3ccccc3c1O2`, the cytotoxicity at 10 µM came to 6.17%.

Turning to `CNC(=O)[C@H]1C[C@H]2CN(Cc3ccc(C)cc3)C[C@@H]1O2`, the cytotoxicity at 10 µM came out at 1.82%.

Turning to `COCCN1CCC(c2cncc(N(C)C)n2)CC1`, the cytotoxicity at 10 µM was -25.5%.

In the case of `CNC(=O)CCS(=O)(=O)Cc1cc(Cl)c2c(c1)OCCCO2`, the cytotoxicity at 10 µM is -6.31%.

For the compound `CN1CCc2onc(Cn3cccc3)c2C1`, the cytotoxicity at 10 µM is 7.25%.

As for `CC1COC2(CCN(C(=O)Cc3ccncc3)CC2)C1` (configuration not stated), the cytotoxicity at 10 µM was -105%.

Consider `COc1ccccc1CCNC(=O)CC1(Cn2cnnn2)CCCCC1`, for which the cytotoxicity at 10 µM came to 11.3%.

As for `CC1CCN(CCCNS(=O)(=O)c2cc(F)cc(F)c2)CC1`, the cytotoxicity at 10 µM is 11.3%.

With `O=S1(=O)CCC(n2cc(CNCC3(c4ccccc4)CC3)cn2)C1` (configuration not stated), the cytotoxicity at 10 µM turned out to be 16.5%.

In the case of `Cc1cc(CN2CC3(CCN(C(=O)C4CC4)CC3)CC2C(=O)O)oc1C` (configuration not stated), the cytotoxicity at 10 µM was 1.1%.

As for `CCN(CC)CCNC(=O)c1ccn(COc2cc(C)cc(C)c2)n1`, the cytotoxicity at 10 µM was determined as 4.36%.

`CCC(=O)Nc1ccc(C(C)Nc2nc3c(cnn3C)c(=O)[nH]2)cc1` (configuration not stated): the cytotoxicity at 10 µM was determined as 4.01%.
